Assay type in all cases: ADME
Data set [1] concerns the target T1, Cytochrome P450 3A4 (Homo sapiens, UniProt P08684). In words: Binding affinity to C-terminal four-histidine tagged human CYP3A4delta3 to 24 residues expressed in Escherichia coli assessed as rate constant for first phase. In a few lines:
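Stopped-flow mixing of 2 μM CYP3A4 with varied ligand concentrations, room temperature, 50 mM phosphate pH 7.4. Absorbance followed at 409–411 or 427–428 nm depending on ligand. Fast-phase rate constant taken at saturating ligand concentration.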

Data set [2] addresses T1, Cytochrome P450 3A4. Nature of the data set: Binding affinity to C-terminal four-histidine tagged human CYP3A4delta3 to 24 residues expressed in Escherichia coli assessed as change in melting temperature at 10 uM by spectrophotometric method.
In data set [3] the target is T1, Cytochrome P450 3A4. In words: Inhibition of C-terminal four-histidine tagged human CYP3A4delta3 to 24 residues expressed in Escherichia coli assessed as 7-benzyloxy-4-(trifluoromethyl)coumarin O-debenzylation pretreated 2 mins followed by NADPH addition by fluorometric method in presence of rat cytochrome P450 reductase. Put shortly: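 Reconstituted system at room temperature in 100 mM phosphate pH 7.4 with catalase and superoxide dismutase (2 units/mL each). 1 μM CYP3A4 and 1 μM rat CPR preincubated 1 h at room temperature, then diluted 20-fold in assay buffer just before measurement. BFC (50 μM) and varying compound concentrations added 2 min before starting with 100 μM NADPH. O-debenzylation read fluorometrically; IC50 = half-maximal inactivation.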

Data set [4] deals with T1, Cytochrome P450 3A4. Nature of the data set: Binding affinity to C-terminal four-histidine tagged human CYP3A4delta3 to 24 residues expressed in Escherichia coli assessed as spectral dissociation constant by spectrophotometric method. In a few lines:
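Equilibrium titration of CYP3A4 in 50 mM phosphate pH 7.4 with 20% glycerol and 1 mM DTT. Ligand added in small aliquots from DMSO stock, final DMSO <2%. Absorbance spectra recorded. Ks obtained from one- or two-site saturation fit of absorbance change versus ligand concentration.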

T1 sequence (P08684 whole entry, the tested form may be a part): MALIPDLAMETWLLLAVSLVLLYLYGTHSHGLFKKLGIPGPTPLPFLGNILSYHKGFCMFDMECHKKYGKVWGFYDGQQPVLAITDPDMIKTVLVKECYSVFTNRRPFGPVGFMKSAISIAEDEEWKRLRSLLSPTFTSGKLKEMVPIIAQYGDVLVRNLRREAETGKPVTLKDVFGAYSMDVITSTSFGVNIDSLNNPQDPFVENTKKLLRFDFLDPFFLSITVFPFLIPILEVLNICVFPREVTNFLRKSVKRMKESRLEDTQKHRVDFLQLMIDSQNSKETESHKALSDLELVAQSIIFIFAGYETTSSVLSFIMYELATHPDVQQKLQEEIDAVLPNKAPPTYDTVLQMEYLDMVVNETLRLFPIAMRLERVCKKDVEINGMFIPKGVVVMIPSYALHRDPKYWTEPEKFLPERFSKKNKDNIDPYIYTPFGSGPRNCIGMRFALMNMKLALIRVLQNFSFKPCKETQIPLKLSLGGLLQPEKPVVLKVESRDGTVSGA

As to `c1ccncc1` [PYRIDINE], the K on Cytochrome P450 3A4 [1] is 0.5 s⁻¹. The deltaTm on Cytochrome P450 3A4 [2] came to 0 °C.
Broadly, the IC50 is the concentration needed to halve the response being measured. For `CC(C)(C)OC(=O)NCCCCCC(=O)NCc1cccnc1`, the K at Cytochrome P450 3A4 [1] amounted to 20 s⁻¹. For the same molecule, on Cytochrome P450 3A4 [2], the deltaTm was -0.2 °C. Moreover, the IC50 at Cytochrome P450 3A4 [3] amounted to 75 µM.
As a reminder, the Kd is the free concentration of one partner at which half of the binding sites on the other are occupied at equilibrium, for simple one-to-one binding. Turning to `CC(C)(C)OC(=O)N[C@H](CSCCC(=O)NCc1cccnc1)Cc1ccccc1`, the Kd on Cytochrome P450 3A4 [4] came out at 0.9 µM. Besides, the K at Cytochrome P450 3A4 [1] was 1.7 s⁻¹. For the same molecule, the deltaTm at Cytochrome P450 3A4 [2] is -1 °C. Further, the IC50 on Cytochrome P450 3A4 [3] was determined as 0.52 µM.
Turning to `NCCCCCC(=O)NCc1cccnc1`, on Cytochrome P450 3A4 [4], the Kd turned out to be 10 µM. For the same molecule, the K on Cytochrome P450 3A4 [1] was determined as 0.8 s⁻¹. At Cytochrome P450 3A4 [2], the deltaTm was -0.2 °C. Further, the IC50 on Cytochrome P450 3A4 [3] stood at 1000 µM.
`NCCc1cccnc1`: the Kd on Cytochrome P450 3A4 [4] amounted to 2500 µM. Besides, at Cytochrome P450 3A4 [1], the K was determined as 0.6 s⁻¹. In addition, the deltaTm on Cytochrome P450 3A4 [2] is -0.1 °C. Besides, the IC50 on Cytochrome P450 3A4 [3] was 5000 µM.
`CC(C)(C)OC(=O)N[C@H](CSCCC(=O)NCc1cccnc1)CC1CCCCC1`: the Kd on Cytochrome P450 3A4 [4] stood at 10 µM. The K at Cytochrome P450 3A4 [1] is 4 s⁻¹. Further, the deltaTm at Cytochrome P450 3A4 [2] is -2 °C. Further, the concentration for half-maximal inhibition (IC50) at Cytochrome P450 3A4 [3] worked out at 30 µM.
The matching figures for `CC(C)(C)OC(=O)N[C@H](CSCCC(=O)NCc1cccnc1)Cc1c[nH]c2ccccc12`: 0.5 µM, 8 s⁻¹, 0.2 °C and 0.21 µM.

These data come from ChEMBL document CHEMBL3813601, “Structure-Based Inhibitor Design for Evaluation of a CYP3A4 Pharmacophore Model” (J Med Chem, 2016).
